The record followed here is ChEMBL document CHEMBL3091412, “Discovery of an irreversible HCV NS5B polymerase inhibitor” (Bioorg Med Chem Lett, 2013).

SMILES strings stand for the structures.

In data set [1] the test system is Rattus norvegicus. Nature of the data set: Toxicity in rat assessed as mortality at 250 to 2000 mg/kg measured up to 1 day. It counts as organism-based. Details: dose 250-2000 mg/kg. The note with it: in vivo, 24 h. In outline: (§1)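 Single-dose rat toxicity study with dose groups of 250, 500, 1000 and 2000 mg/kg. Animals were monitored for clinical signs of toxicity, including stool appearance, and for mortality.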

For data set [2], the target named is T1, Cytochrome P450 1A2 (Homo sapiens, UniProt P05177).
T1 sequence (P05177 whole entry): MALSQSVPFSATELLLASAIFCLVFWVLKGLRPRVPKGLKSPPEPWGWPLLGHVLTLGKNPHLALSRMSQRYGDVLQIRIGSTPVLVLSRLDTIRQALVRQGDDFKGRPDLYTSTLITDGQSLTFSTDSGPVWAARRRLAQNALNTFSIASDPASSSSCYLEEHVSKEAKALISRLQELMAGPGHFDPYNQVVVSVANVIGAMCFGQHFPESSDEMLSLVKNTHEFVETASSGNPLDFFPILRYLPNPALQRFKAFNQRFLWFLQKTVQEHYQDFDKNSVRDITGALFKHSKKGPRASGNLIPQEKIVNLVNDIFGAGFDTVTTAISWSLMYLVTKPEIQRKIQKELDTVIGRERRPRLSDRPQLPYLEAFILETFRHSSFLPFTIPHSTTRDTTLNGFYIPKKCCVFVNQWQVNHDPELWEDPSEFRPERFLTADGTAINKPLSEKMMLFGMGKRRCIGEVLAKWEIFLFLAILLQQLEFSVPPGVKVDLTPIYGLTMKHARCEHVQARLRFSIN
Nature of the data set: Inhibition of CYP1A2 in human liver microsomes measured after concurrent incubation. It counts as ADME. The procedure, abridged: (§2)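 Human liver microsomes; CYP inhibition measured with compound added concurrently or after pre-incubation; concentration inhibiting 50% of enzyme activity determined.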
(In general: Liver microsomes are vesicles of endoplasmic reticulum, rich in cytochrome P450 enzymes.)

Data set [3] is described as follows: AUC in fed cynomolgus monkey at 10 mg/kg, po. It counts as ADME, organism-based, Macaca fascicularis. Details: dose 10 mg/kg, route oral. The following applies: plasma. The procedure, abridged:
(§3)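 Given orally as crystalline sodium salt to fed male Sprague Dawley rats (30–500 mg/kg) or fed male Cynomolgus monkeys (10–100 mg/kg) to assess dose exposure; plasma AUC and Cmax determined.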

Data set [4] deals with Cynomolgus monkey. Nature of the data set: Drug metabolism in cynomolgus monkey assessed as glutathione conjugate formation administered as single oral dose. It counts as ADME, organism-based, Macaca fascicularis. The following applies: in vivo. The procedure, abridged:
(§4)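 Radiolabeled [3H] compound given as single oral dose to monkey; bile and urine excretion and metabolites profiled, including parent fraction in bile and glutathione or sulfate conjugates.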

The test system of data set [5] is Cynomolgus monkey. Nature of the data set: Drug metabolism in cynomolgus monkey assessed as sulfate conjugate formation administered as single oral dose. It counts as ADME, organism-based, Macaca fascicularis. The following applies: in vivo. In outline: as §4
Data set [6] concerns the target T1, Cytochrome P450 1A2. Nature of the data set: Inhibition of CYP1A2 in human liver microsomes measured after compound pre-incubation. It is filed as ADME. In outline: as §2
The nature of data set [7]: AUC in fed Sprague-Dawley rat at 100 mg/kg, po. It counts as ADME, organism-based. Details: dose 100 mg/kg, route oral. The note with it: plasma. In outline:
as §3

Data set [8] in a line: Cmax in fed Sprague-Dawley rat at 250 mg/kg, po. It counts as ADME, organism-based. Details: dose 250 mg/kg, route oral. The note with it: in vivo. The procedure, abridged:
as §3

A further data set concerns the target Cytochrome P450 2D6 (Homo sapiens, UniProt P10635). Nature of the data set: Inhibition of CYP2D6 in human liver microsomes measured after compound pre-incubation. It is filed as ADME. The procedure, abridged:
as §2

Another data set addresses Cytochrome P450 2C19 (Homo sapiens, UniProt P33261). Nature of the data set: Inhibition of […] in human liver microsomes measured after concurrent incubation. It counts as ADME.
Data set [9] in a line: Cmax in fed Sprague-Dawley rat at 500 mg/kg, po. It is filed as ADME, organism-based. The note with it: in vivo. Details: dose 500 mg/kg, route oral. The procedure, abridged: as §3
Data set [10] concerns Rattus norvegicus. Nature of the data set: Toxicity in rat assessed as soft and mucoid stool at 1000 to 2000 mg/kg measured up to 1 day. It counts as organism-based. Details: dose 1000-2000 mg/kg. The following applies: in vivo, 24 h. The procedure, abridged: as §1

Cytochrome P450 2D6, sequence (P10635 whole entry): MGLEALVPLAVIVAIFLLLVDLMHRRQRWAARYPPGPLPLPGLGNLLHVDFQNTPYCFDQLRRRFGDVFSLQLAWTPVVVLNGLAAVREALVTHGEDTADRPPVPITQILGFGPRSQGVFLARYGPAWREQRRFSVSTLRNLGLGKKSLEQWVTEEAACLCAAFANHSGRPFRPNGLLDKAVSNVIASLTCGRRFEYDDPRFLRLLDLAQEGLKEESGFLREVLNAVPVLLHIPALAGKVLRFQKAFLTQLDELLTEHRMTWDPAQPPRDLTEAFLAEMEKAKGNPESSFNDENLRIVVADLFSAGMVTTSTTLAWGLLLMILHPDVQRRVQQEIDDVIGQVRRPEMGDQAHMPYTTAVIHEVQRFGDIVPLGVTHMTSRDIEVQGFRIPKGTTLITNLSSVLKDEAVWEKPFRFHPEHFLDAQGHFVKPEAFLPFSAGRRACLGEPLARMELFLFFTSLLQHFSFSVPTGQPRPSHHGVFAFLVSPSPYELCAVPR
Cytochrome P450 2C19, sequence (P33261 whole entry): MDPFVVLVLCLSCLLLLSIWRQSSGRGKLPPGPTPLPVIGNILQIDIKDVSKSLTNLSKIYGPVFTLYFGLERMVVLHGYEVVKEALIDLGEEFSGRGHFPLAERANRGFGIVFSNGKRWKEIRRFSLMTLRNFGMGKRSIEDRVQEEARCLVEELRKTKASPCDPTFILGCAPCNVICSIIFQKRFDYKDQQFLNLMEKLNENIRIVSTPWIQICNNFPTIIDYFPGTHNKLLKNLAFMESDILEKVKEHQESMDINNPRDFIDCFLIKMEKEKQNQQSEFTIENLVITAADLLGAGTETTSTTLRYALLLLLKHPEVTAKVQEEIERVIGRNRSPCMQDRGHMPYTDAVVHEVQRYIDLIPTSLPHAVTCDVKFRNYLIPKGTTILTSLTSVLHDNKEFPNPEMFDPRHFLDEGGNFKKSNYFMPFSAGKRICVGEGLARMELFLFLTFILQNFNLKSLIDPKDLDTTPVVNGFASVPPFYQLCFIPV

In general, IC50 refers to the point on the concentration scale where inhibition reaches its midpoint. The term AUC denotes concentration integrated over time. The term Cmax denotes the peak of the concentration-time curve. On to `Cc1cc2c(-c3ccc[nH]c3=O)c(C(=O)O)n(Cc3cc4ccccc4nc3Cl)c2cc1F`, for which the values for the Activity entry in the data set on Rattus norvegicus [1] and with Rattus norvegicus [10] were “Non-toxic” and “Toxic”, respectively. Besides, the IC50 against Cytochrome P450 1A2 [2], against Cytochrome P450 1A2 [6], against Cytochrome P450 2D6 and against Cytochrome P450 2C19 was more than 50 µM throughout. Further, the figures for the AUC in data set [3] and in data set [7] were 9 µM·h and 375 µM·h, respectively. Further, the Stability result in the data set on Cynomolgus monkey [4] and in the data set with Cynomolgus monkey [5] was “Stable” throughout. The Cmax in data set [8] is 66 µM; in data set [9], 65 µM.
